Bioassay records: PubChem, several laboratories
Rows were chosen to be rich in hits. Some 2.9% of all compounds tested hit in one or more screens of this group.
RBBP9 inhibitor: human RBBP9 hydrolase inhibition | inhibition, % at 7.94 µM | hit rate 0.2% among 220,000 | recombinant RBBP9, FP-Rh probe fluorescence polarization | O75884;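 active means inhibition above the campaign mean of all tested compounds plus 3 SD, cut at about 14% in these data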;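 further: plate controls were DMSO wells with RBBP9 for no effect and wells lacking RBBP9 protein for full effect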
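Test system: recombinant human RBBP9. Quantity: 2.5 µM RBBP9 dispensing solution, before mixing. Detection: FP readout at 525/598 nm. Reagent: Serine-hydrolase probe FP-Rh, 375 nM pre-mixing. Measure: % inhibition. Control set: DMSO-treated enzyme wells and wells lacking RBBP9. Buffer or medium: Tris-NaCl-Pluronic buffer, pH 8.0. Times: preincubation 30 min plus labeling 45 min at 25 °C.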
Runt-SMMHC FRET: inhibitors of human RUNX1 Runt domain binding to CBFb-SMMHC; Q01196+Q13951; Cerulean-Runt/Venus-CBFb-SMMHC FRET ratio 530/480, 1 h; inhibition, % at 20 µM; hit rate 0.74% among 220,000; AID 1434;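 active means mean inhibition across duplicate retests at 20 µM reaching about 50%, limit read from the data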;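 further: 0% = DMSO wells and 100% = wells with excess untagged CBFb-SMMHC; inhibitors lower the FRET ratio by blocking Runt binding to CBFb-SMMHC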
Target sequence (Q01196 whole entry, looked up, the tested form may be a part): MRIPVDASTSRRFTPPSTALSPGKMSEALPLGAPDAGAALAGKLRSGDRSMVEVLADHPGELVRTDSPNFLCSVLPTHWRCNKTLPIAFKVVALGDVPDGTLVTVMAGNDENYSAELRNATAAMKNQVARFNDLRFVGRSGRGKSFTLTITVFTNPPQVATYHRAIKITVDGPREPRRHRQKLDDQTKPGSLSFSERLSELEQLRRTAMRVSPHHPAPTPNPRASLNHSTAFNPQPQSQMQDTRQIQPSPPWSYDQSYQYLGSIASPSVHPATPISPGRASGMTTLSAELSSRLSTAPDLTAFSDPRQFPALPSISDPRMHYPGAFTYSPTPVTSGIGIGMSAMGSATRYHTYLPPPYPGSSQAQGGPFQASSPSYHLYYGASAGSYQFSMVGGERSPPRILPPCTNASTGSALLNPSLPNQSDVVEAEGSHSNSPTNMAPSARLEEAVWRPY
Target sequence (Q13951 whole entry, looked up, the tested form may be a part): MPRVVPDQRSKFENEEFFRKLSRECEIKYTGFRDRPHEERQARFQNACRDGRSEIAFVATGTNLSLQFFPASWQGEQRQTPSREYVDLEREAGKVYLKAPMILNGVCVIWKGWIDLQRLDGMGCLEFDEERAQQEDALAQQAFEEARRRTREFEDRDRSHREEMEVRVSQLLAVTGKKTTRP
Runt-CBFb FRET: blocks binding of human RUNX1 Runt domain to CBFb | Q01196+Q13951 | Cerulean-Runt/Venus-CBFb FRET ratio 530/480, 1 h | inhibition, % at 20 µM | hit rate 0.46% among 220,000 | AID 1496;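 active means inhibition over about 50% at 20 µM in the single-dose screen, limit read from the data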;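 further: 0% = DMSO wells and 100% = excess unlabeled CBFb competitor control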
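Reagent – Venus-CBFb binding partner, 100 nM · Assay system – Cerulean-tagged RUNX1 Runt domain (FRET donor) fusion protein · Input – 100 nM per protein · Incubation – two 1 h room-temperature incubations shielded from light · Measured by – FRET fluorescence · Medium – Tris buffer pH 7.5 with salts and BSA · Benchmarks – unlabeled CBFb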
Hck-Nef inh: inhibitors of human Hck kinase activated by Nef; hit rate 0.68% among 220,000; P08631; inhibition, % at 20 µM; Recombinant Hck-YEEI plus Nef, Z-Lyte FRET kinase assay; AID 463187;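 active means Hck-Nef kinase inhibition above about 50%, limit read from the data; inactive means inhibition below that limit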;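 further: 0% = DMSO with Hck plus Nef and 100% = Hck alone without Nef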
RanGTP-Imp inh: inhibitors of RanGTP-importin-beta interaction, primary screen, biochemical, FRET, CFP-Ran, YFP-importin-beta, homogeneous | cell-free CFP-Ran/YFP-importin-beta FRET ratio | inhibition, % (test concentration not listed) | hit rate 1.1% among 300,000 | AID 2216;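 active means more than half of the replicate wells show a fall in the fluorescence ratio signal beyond about 16%, limit read from the data, passing the limit was not always enough; inconclusive means exactly half of the replicate wells pass the set limit; inactive means fewer than half of replicates pass the limit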;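 further: 0% = DMSO wells and 100% = Ran loaded with GDP instead of GTP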
M18AAP inhibitor: PfM18AAP enzyme inhibition; hit rate 1.2% among 290,000; inhibition, % at 7.35 µM; recombinant PfM18AAP, H-Glu-NHMec fluorogenic cleavage;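 active means inhibition above the campaign mean inhibition over all tested compounds plus 3 SD, cut at about 28% in these data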;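 further: 0% = plate median of test compound wells and 100% = 2 mM ZnCl2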
YIC counter: counter-screen: alters YIC FRET probe signal | AID 435026 | hit rate 40% among 1,000 | Purified YIC probe, intramolecular FRET ratio YFP/CFP | shares compounds with RanGTP-Imp inh | IC50, µM;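 active means fitted half-maximal inhibitory concentration no more than tenfold above the top dose tested; inconclusive means flat fit with 30 to 70% activity, or poor fit; inactive means half-maximal concentration beyond tenfold above the top dose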
Starred values were filed as active, the others as inactive; ? = inconclusive; / = not tested or not shown.

SMILES | RBBP9 inhibitor | Runt-SMMHC FRET | Runt-CBFb FRET | Hck-Nef inh | RanGTP-Imp inh | M18AAP inhibitor | YIC counter
COc1ccc2c(CC#N)c[nH]c2c1 | -2 | -6 | -1 | 1 | 31* | 0 | >50
CCCSc1nnc(-c2c[nH]c3ccccc23)n1CC | 2 | 4 | 1 | 3 | 17* | 3 | >50
COc1ccc(/C=C2/SC(=S)N(Cc3ccccc3)C2=O)cc1O | / | / | / | / | 4 | 23 | /
Nc1nc(-c2ccccc2)cs1 | -2 | 4 | -2 | -4 | 6 | -13 | /
CC(Oc1ccccc1)C(=O)N=C1SC2CS(=O)(=O)CC2N1c1ccccc1 (stereo unspecified) | / | / | / | / | -1 | 8 | /
c1ccc(-n2nnnc2-c2cnc(-c3cccnc3)nc2-c2cccs2)cc1 | 9 | -2 | -3 | -5 | 17* | 5 | >50
COc1ccc(C2NC(=S)NC3=C2CCCC3=C2SCCS2)cc1 (stereo unspecified) | 1 | -2 | -5 | 20 | 18* | 0 | >50
COc1cc2c(cc1OC)CN(Cc1cc(=O)oc3c(C)c(C)ccc13)CC2 | -1 | -41 | -17 | 4 | 20* | -1 | >50
O=C1C=C(Nc2ccc(Cl)cc2Cl)CC(c2ccco2)C1 (stereo unspecified) | 1 | 3 | 1 | 9 | 24* | 7 | >50
COc1cc2c(cc1OC)CN(Cc1ccccc1)CC2 | / | / | / | / | 18* | -1 | >50
C=CCNC(=O)c1cccc(OC2CCN(CC(C)(C)C)CC2)c1 | / | / | / | / | 18* | 8 | >50
Cc1c(C#N)c(NC(=O)CCl)n(Cc2ccccc2)c1C | -1 | 0 | -3 | 22 | 23* | 11 | >50
N#C/C(=C(/O)CSc1ccccn1)c1nc2ccccc2s1 | -9 | -1 | 7 | 13 | 21* | 16 | >50
COc1ccc(N=Cc2cc(Cc3ccccc3Cl)cc([N+](=O)[O-])c2O)cc1OC | 1 | -15 | -6 | 25 | 16* | 9 | >50
Cn1cnnc1SCC(=O)c1cc2ccccc2oc1=O | -6 | 5 | 13 | -1 | 18* | 10 | >50
CCOC(=O)/C(C#N)=C/c1ccc(N2CCN(C)CC2)cc1 | -5 | 35 | 10 | 29 | 20* | 1 | 16*
COCc1cc(CN2CCN(C)CC2)c(O)c2ncccc12 | -8 | -14 | 0 | 4 | 26* | 10 | >50
CCCCC1=CC2=CC(=O)C(C)(OC(=O)CCC(=O)OC)C(=O)C2=CO1 (stereo unspecified) | / | / | / | / | -13 | / | /
COc1cc(CN2CCC(C(=O)N3CCN(c4ccccc4F)CC3)CC2)cc(OC)c1O | -6 | -1 | -1 | 2 | 3 | 11 | /
CNc1ccccc1NC(=O)C1CCCN1C(=O)OCc1ccccc1 (stereo unspecified) | / | / | / | / | 2 | 11 | /
CCOc1cc(/C=C2/C(=O)ON=C2C)ccc1O | / | / | / | / | -1 | 25 | /
COc1cc2c(cc1OC)CN(Cc1cc(=O)oc3cc(C)c(Cl)cc13)CC2 | -4 | -41 | -18 | 7 | 23* | 6 | >50
OC(c1ccccc1)c1ccncc1 (stereo unspecified) | / | / | / | / | 1 | / | /
Cc1cc(N)n2nc(C)c(-c3ccc(Cl)cc3)c2n1 | -2 | -5 | -3 | 18 | -2 | 8 | /
CC1CCN(Cc2nnnn2CCCC(=O)N(C)C(C)c2ccccn2)CC1 (stereo unspecified) | / | / | / | / | -2 | -7 | /
SMILES | RBBP9 inhibitor | Runt-SMMHC FRET | Runt-CBFb FRET | Hck-Nef inh | RanGTP-Imp inh | M18AAP inhibitor | YIC counter
COc1cccc(C2/C(=C(/O)c3ccc4c(c3)CC(C)O4)C(=O)C(=O)N2CC2CCCO2)c1 (stereo unspecified) | / | / | / | / | / | 5 | /
Cc1cc(C)nc(SCCN(C)C)n1 | -4 | -6 | -4 | 21 | 8 | 1 | /
Cc1ccc(N2CCN(C(=S)c3ccc(N(C)C)cc3)CC2)cc1 | -7 | 0 | 7 | 12 | -1 | 9 | /
Cc1ccc(-c2nc(CS(=O)(=O)CC(=O)NCCN3CCCC3)c(C)o2)cc1 | / | / | / | / | 7 | -4 | /
C=CCNC(=O)COC(=O)c1ccc(Sc2nncn2C)c([N+](=O)[O-])c1 | -6 | 0 | -1 | 19 | 2 | 0 | /
Cc1c(N=Cc2c(O)n(Cc3ccco3)c(=O)c3ccccc23)c(=O)n(-c2ccccc2)n1C | -7 | -104 | -65 | 14 | 22* | -14 | 23*
COc1cccc(C2C3=C(N=c4s/c(=C\c5cccc(O)c5)c(=O)n42)c2ccccc2CC3)c1OC (stereo unspecified) | -13 | -39 | -14 | 1 | -8 | 22 | /
O=C(Cc1c2ccccc2nc2ccccc12)c1ccccc1 | -9 | 115* | 126* | 7 | 22* | -1 | >50
CC1(C)CC(=O)C=C(Nc2ccccc2F)C1 | -6 | 0 | 1 | 1 | 25* | 3 | >50
COc1cccc(CN2CC(C(=O)NCc3ccc(Cl)s3)CCC2=O)c1 (stereo unspecified) | / | / | / | / | -1 | -8 | /
Cc1c(CCC(=O)NCCCN2CCCC2=O)c(=O)oc2c(C)c(O)ccc12 | / | / | / | / | 33* | 4 | 16*
CN1CCN(C(=O)c2ccccc2Nc2ccc(SC(F)F)cc2)CC1 | -8 | 2 | 0 | 20 | 19* | -11 | >50
Cc1ccc(C(=O)NNC2CC(=O)N(c3ccc4c(c3)OCCO4)C2=O)cc1 (stereo unspecified) | 3 | 4 | / | -19 | 18* | 18 | >50
COc1c2ccccc2nc2ccccc12 | / | / | / | / | 41* | -7 | 14*
COc1ccc(-n2c(=S)[nH]c3cc(C(=O)NCc4ccco4)ccc3c2=O)cc1OC | -8 | -8 | -1 | 5 | 1 | 4 | /
CCc1nn(CC(=O)N2CCN(c3ccc(F)cc3)CC2)c(=O)c2cc3occc3n12 | / | / | / | / | 2 | 0 | /
O=C(NCc1ccncc1)c1ccc(S(=O)(=O)Nc2ccccc2)cc1 | / | / | / | / | -1 | / | /
CCCC(=O)NNc1c2ccccc2nc2ccccc12 | 3 | 26 | 40 | 1 | 21* | 4 | >50
CN(C)/C=C(\C#N)C(=O)N/N=C/c1ccc(F)cc1 | -4 | 2 | 0 | 19 | ? | 0 | /
COC(=O)c1c(NC(=O)c2ccc([N+](=O)[O-])o2)sc2c1CCN(C(C)C)C2 | / | / | / | / | 16* | 8 | >50
O=C(CCCc1c[nH]c2ccccc12)NCC1COc2ccccc2O1 (stereo unspecified) | 3 | -2 | 0 | -2 | -8 | -12 | /
CCOC(=O)c1ccc(-c2ccc3c(=O)c4ccccc4n(C)c3c2)cc1F | / | / | / | / | 44* | 15 | 1.3*
C[C@@H]1CN([C@H](C)CO)C(=O)c2cccc(NC(=O)c3ccc(-c4nccs4)cc3)c2O[C@@H]1CN(C)CC1CC1 | / | / | / | / | / | / | >50
